Experimental data pooled from the literature.
Each line is one published result; the experiments were not run side by side.
Medium: plasma

| SMILES | system | setting | Cmax |
| --- | --- | --- | --- |
| Cn1cc(-c2ccc(S(=O)(=O)[C@@H]3C[C@@H](C(=O)NC4(C#N)CC4)N(C(=O)C4(C(F)(F)F)CC4)C3)c(C(F)(F)F)c2)cn1 | human | oral, 3 mg, single dose, fasted, healthy volunteers | 20.8 ng/mL |
| CCc1nc2c(C)cc(N3CCN(CC(=O)N4CC(O)C4)CC3)cn2c1N(C)c1nc(-c2ccc(F)cc2)c(C#N)s1 | human | oral, 300 mg, single dose, fed, healthy volunteers | 3800 ng/mL |
| COc1ccc([C@@H]2CN(C(=O)[C@@H](O)CO)C[C@@]2(C)[C@@H](C)O)cc1OC1CN(c2ccc(C)cn2)C1 | human | oral, 0.5 mg, single dose, healthy volunteers | 30 ng/mL |
| CO[C@@H]1[C@H](OC(=O)N2CC(CCN3CCOCC3)C2)CC[C@]2(CO2)[C@H]1[C@@]1(C)O[C@@H]1CC=C(C)C | human | subcutaneous, 1.2 mg, single dose, healthy volunteers | 7.04 ng/mL |
| CCn1c(=O)c(-c2cc(NC(=O)Nc3ccccc3)c(F)cc2Br)cc2cnc(NC)cc21 | human | oral, 50 mg, single dose, patients | 339 ng/mL |
| CC(C)(O)c1ccccc1-c1ccc2[nH]c(/C=C/c3ccc(C(F)(F)F)cc3)nc2c1 | male human | oral, 60 mg, single dose, fasted, healthy volunteers | 177 ng/mL |
| COCCOc1cnc2ccn([C@H](C)c3nnc4c(F)cc(-c5cnn(C)c5)cn34)c(=O)c2c1 | human | oral, 25 mg, multiple doses, once daily, patients | 600 ng/mL |
| CO[C@H]1CC[C@H](N2C(=O)CNc3ncc(-c4ccc(C(C)(C)O)nc4)nc32)CC1 | human | oral, 7.5 mg, patients | 45.8 ng/mL |
| FC(F)(F)c1ccc(CNc2ccc(Cc3c[nH]c4ncc(Cl)cc34)cn2)cn1 | human | oral, 800 mg, multiple doses, patients | 6780 ng/mL |
| C[C@@]1(c2cc(NC(=O)c3ccc(C#N)cn3)ccc2F)C=CSC(N)=N1 | human | oral, 3 mg, single dose | 17.2 ng/mL |
| COc1cc(C(=O)NC2CCN(C)CC2)c(F)cc1Nc1ncc(C(F)(F)F)c(Oc2cccc3c2C(=O)N(C)C3)n1 | human | oral, 50 mg, single dose, patients | 312 nM |
| CC(C)n1cc(C#N)c2cc(-n3cc(C(=O)O)cn3)ccc21 | human | oral, 100 mg, single dose, fasted, healthy volunteers | 3520 ng/mL |
